Assay results taken from ChEMBL document CHEMBL1148612, “Rapid synthesis of triazole-modified resveratrol analogues via click chemistry” (J Med Chem, 2006).

Legend:
MDA-MB-231 [1] = experiment: Cytotoxicity against breast cancer MDA-MB-231 cell line by MTT assay; format: functional, cell-based; settings: Homo sapiens
Procedure, shortened: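 MDA-MB-231 cells were screened by MTT in an automated format across decreasing compound concentrations. Viability was expressed as % of untreated control, with 70% of control as the arbitrary cutoff for reduced viability at 10 µM. IC50 values are approximate and were assigned to concentration ranges.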

FG2 = experiment: Cytotoxicity against human pancreatic carcinoma FG2 cell line by MTT assay at 100 uM; format: functional
Procedure, shortened: (§1)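 Cells were exposed to compound at 100 µM for 48 h. Values are % viability relative to untreated control cells, given as mean ± SEM of four determinations.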

MDA-MB-231 [2] = experiment: Cytotoxicity against breast cancer MDA-MB-231 cell line by MTT assay at 100 uM; format: functional, Homo sapiens; procedure, shortened: as §1
SH-SY5Y = experiment: Cytotoxicity against neuroblastoma SHSY5Y cell line by MTT assay at 100 uM; format: functional, Homo sapiens; procedure, shortened: as §1
RBL-2H3 = experiment: Cytotoxicity against basophilic leukemia RBL 2H3 cell line by MTT assay at 100 uM; format: functional, Rattus norvegicus; procedure, shortened: as §1

Which IC50 (MDA-MB-231 [1]) does the source give for `COc1ccc(-n2cc(-c3cc(O)cc(O)c3)nn2)cc1OC` here?
Its IC50 is over 10 µM.

For `COc1cc(OC)cc(-c2cn(-c3cc(OC)c(OC)c(OC)c3)nn2)c1`, which IC50 (MDA-MB-231 [1]) is on record?
The IC50 was over 10 µM.

`COc1ccc(-n2cc(-c3ccc(N)cc3)nn2)cc1O` was tested. Which IC50 (MDA-MB-231 [1]) did it give?
Its IC50 is over 10 µM.

For `COc1ccc(-n2cc(-c3cc(OC)c(OC)c(OC)c3)nn2)cc1O`, which IC50 (MDA-MB-231 [1]) is on record?
The IC50 was 10 µM.

With `COc1ccc(-n2cc(-c3ccc(OC)c(O)c3)nn2)cc1` as the molecule, how does the IC50 (MDA-MB-231 [1]) read?
The IC50 was over 10 µM.

For `COc1ccc(-c2cn(-c3ccc4c(c3)OCO4)nn2)cc1O`, which IC50 (MDA-MB-231 [1]) is on record?
Its IC50 is over 10 µM.

How did the IC50 (MDA-MB-231 [1]) turn out when `COc1cc(OC)cc(-c2cn(-c3ccc4c(c3)OCO4)nn2)c1` was run?
The IC50 was over 10 µM.

`Nc1ccc(-c2cn(-c3ccc(Oc4ccccc4)cc3)nn2)cc1` was tested. Which IC50 (MDA-MB-231 [1]) did it give?
The IC50 was over 10 µM.

For `COc1ccc(-n2cc(-c3cc(O)cc(O)c3)nn2)cc1`, which IC50 (MDA-MB-231 [1]) is on record?
Its IC50 is over 10 µM.

Which IC50 (MDA-MB-231 [1]) does the source give for `COc1ccc(-n2cc(-c3ccc(N)cc3)nn2)c(OC)c1` here?
Its IC50 is over 10 µM.

How did the IC50 (MDA-MB-231 [1]) turn out when `COc1ccc(-n2cc(-c3ccc(OC)c(OC)c3)nn2)cc1` was run?
Its IC50 is over 0.1 µM.

Which IC50 (MDA-MB-231 [1]) does the source give for `COc1cc(OC)cc(-c2cn(-c3cc(OC)cc(OC)c3)nn2)c1` here?
Its IC50 is over 10 µM.

How did the IC50 (MDA-MB-231 [1]) turn out when `COc1ccc(-c2cn(-c3ccc(Oc4ccccc4)cc3)nn2)cc1OC` was run?
The IC50 was 10 µM.

For `COc1ccc(-c2cn(-c3ccc4c(c3)OCO4)nn2)cc1OC`, which IC50 (MDA-MB-231 [1]) is on record?
The IC50 was 10 µM.

`COc1cc(OC)cc(-c2cn(-c3ccc(OC)c(O)c3)nn2)c1` was tested. Which IC50 (MDA-MB-231 [1]) did it give?
Its IC50 is over 10 µM.

For `Nc1ccc(-c2cn(-c3ccc(OC(F)(F)F)cc3)nn2)cc1`, which IC50 (MDA-MB-231 [1]) is on record?
Its IC50 is over 0.01 µM.

Which IC50 (MDA-MB-231 [1]) does the source give for `COc1cc(-n2cc(-c3cc(O)cc(O)c3)nn2)cc(OC)c1OC` here?
The IC50 was over 10 µM.

With `COc1cc(OC)cc(-c2cn(-c3ccc(OC)cc3OC)nn2)c1` as the molecule, how does the IC50 (MDA-MB-231 [1]) read?
Its IC50 is over 10 µM.

`COc1cc(OC)cc(-n2cc(-c3ccc(N)cc3)nn2)c1` was tested. Which IC50 (MDA-MB-231 [1]) did it give?
Its IC50 is over 10 µM.

Which IC50 (MDA-MB-231 [1]) does the source give for `COc1ccc(-c2cn(-c3c(O)c(F)cc(F)c3F)nn2)cc1O` here?
The IC50 was over 10 µM.

With `COc1ccc(-n2cc(-c3ccc(OC)c(O)c3)nn2)c(OC)c1` as the molecule, how does the IC50 (MDA-MB-231 [1]) read?
The IC50 was over 10 µM.

`COc1cc(OC)cc(-c2cn(-c3ccc(Oc4ccccc4)cc3)nn2)c1` was tested. Which IC50 (MDA-MB-231 [1]) did it give?
The IC50 was over 10 µM.

For `COc1ccc(-c2cn(-c3ccc(OC)c(O)c3)nn2)cc1O`, which IC50 (MDA-MB-231 [1]) is on record?
The IC50 was over 10 µM.

How did the IC50 (MDA-MB-231 [1]) turn out when `COc1cc(OC)cc(-n2cc(-c3ccc(OC)c(O)c3)nn2)c1` was run?
Its IC50 is over 10 µM.

Which IC50 (MDA-MB-231 [1]) does the source give for `COc1ccc(-n2cc(-c3cc(OC)c(OC)c(OC)c3)nn2)c(OC)c1` here?
Its IC50 is over 10 µM.

With `COc1ccc(-n2cc(-c3ccc(N)cc3)nn2)cc1` as the molecule, how does the IC50 (MDA-MB-231 [1]) read?
Its IC50 is over 0.1 µM.

For `COc1cc(-c2cn(-c3ccc(OC(F)(F)F)cc3)nn2)cc(OC)c1OC`, which IC50 (MDA-MB-231 [1]) is on record?
The IC50 was over 10 µM.

`COc1ccc(-n2cc(-c3cc(OC)cc(OC)c3)nn2)cc1` was tested. Which Activity (FG2) did it give?
Its Activity is 88.2%.

What about the Activity (MDA-MB-231 [2]) of the same molecule?
Its Activity is 93.2%.

What about the Activity (SH-SY5Y) of the same molecule?
The Activity was 78.6%.

What about the Activity (RBL-2H3) of the same molecule?
Its Activity is 116%.

With `COc1ccc(-c2cn(-c3c(O)c(F)cc(F)c3F)nn2)cc1` as the molecule, how does the IC50 (MDA-MB-231 [1]) read?
Its IC50 is over 1 µM.

Which IC50 (MDA-MB-231 [1]) does the source give for `COc1ccc(-c2cn(-c3cc(OC)c(OC)c(OC)c3)nn2)cc1O` here?
The IC50 was over 10 µM.

`COc1cc(-c2cn(-c3ccc4c(c3)OCO4)nn2)cc(OC)c1OC` was tested. Which IC50 (MDA-MB-231 [1]) did it give?
The IC50 was 10 µM.

Which IC50 (MDA-MB-231 [1]) does the source give for `COc1cc(OC)cc(-c2cn(-c3ccc(OC)c(OC)c3)nn2)c1` here?
The IC50 was 10 µM.

Which IC50 (MDA-MB-231 [1]) does the source give for `COc1cc(-c2cn(-c3ccc(OC(F)(F)F)cc3)nn2)ccc1O` here?
The IC50 was 10 µM.

`COc1ccc(-c2cn(-c3ccc(OC)c(O)c3)nn2)cc1` was tested. Which IC50 (MDA-MB-231 [1]) did it give?
Its IC50 is over 0.1 µM.

Which IC50 (MDA-MB-231 [1]) does the source give for `COc1ccc(-n2cc(-c3ccc(OC)c(OC)c3)nn2)cc1O` here?
The IC50 was over 1 µM.

`COc1ccc(-c2cn(-c3ccc(N)cc3)nn2)cc1O` was tested. Which IC50 (MDA-MB-231 [1]) did it give?
The IC50 was over 10 µM.

`COc1ccc(-c2cn(-c3ccc(N)cc3)nn2)cc1` was tested. Which IC50 (MDA-MB-231 [1]) did it give?
The IC50 was over 0.1 µM.

Which Activity (FG2) does the source give for `Oc1ccc(/C=C/c2cc(O)cc(O)c2)cc1` [RESVERATROL] here?
Its Activity is 42.2%.

And the Activity (MDA-MB-231 [2])?
The Activity was 67.9%.

And the Activity (SH-SY5Y)?
Its Activity is 33.5%.

And the Activity (RBL-2H3)?
The Activity was 52.1%.
